Screening data deposited in PubChem by several laboratories.
aSyn 5UTR inh – 5' untranslated region of α-synuclein, MLPCN primary screen; 0.82% of 300,000 active; inhibition, % (tested at 7.5 µM); alpha-synuclein 5'UTR reporter, inhibitor activity; in the data active = inhibition above about 60%; inconclusive = no clear call, values can overlap the other calls;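 note: H4 neuroglioblastoma cells stably carrying SNCA 5'UTR luciferase fusion; 0% = DMSO wells and 100% = positive control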
CSC inhib – blocks cancer stem cells; cancer stem cell-like cells viability, luminescence; inhibition, % at 7.5 µM; 1.1% of 300,000 active; in the data active = inhibition above about 75%; inconclusive = no clear call, values can overlap the other calls; tested in HMLE shEcad cells
Mdm2 MdmX PPI – inhibitors of human Mdm2/MdmX interaction. O15151+Q00987. SaOS-2 split-luciferase Mdm2/MdmX complementation, luminescence. inhibition, % at 8 µM. 3% of 330,000 active. AID 485346;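 active = inhibition of at least 50% at 8 µM in the primary screen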
T cruzi repl – blocks replication of Trypanosoma cruzi | T. cruzi beta-gal in NIH3T3, luminescence, 90 h | inhibition, % (no concentration beside the values) | 1.4% of 300,000 active;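 active = mean inhibition across valid replicates above about 55%, limit read from the data; inconclusive = mean below that limit but half or more replicates reach it; inactive = mean below it, under half of replicates reach it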;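 note: signal also drops with host cell toxicity which is not excluded here; 0% = plate median of DMSO wells and 100% = zero luminescence signal; higher percent means less beta-gal luminescence so fewer parasites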
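System: mouse NIH/3T3 fibroblasts infected with β-gal-expressing T. cruzi Tulahuen C4 / Input: NIH/3T3 cells, 5,000 per well / Buffer or medium: Low-serum DMEM with 2% FBS / Probe or stimulus: 5000 reporter trypomastigotes per well / Schedule: ≥90 h infection period, 3 h prior cell attachment / Measured by: GalScreen luminescence, 60 min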
SKKanGAS inh – SKKanGAS growth inhibition | S. pyogenes SKKanGAS, kanamycin growth, BacTiter-Glo, 6 h | 1.3% of 300,000 active | AID 1662 | inhibition, % at 7.5 µM;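 active = mean replicate score, as percent of positive control median, at least 50; inconclusive = mean below 50 but one replicate at or above 50; inactive = mean and every replicate below 50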;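 note: strain carries kanamycin resistance gene driven by streptokinase promoter and grows in 40 µg/ml kanamycin; loss of luminescence reflects streptokinase promoter inhibition or plain growth inhibition; 0% = median of DMSO wells and 100% = positive control at its reference dose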
* marks the source's active call; other numbers are inactive results; u = inconclusive; x = no result shown. Compounds with a hit are over-represented: about 5.4% of the library has one in this group of screens.

SMILES	aSyn 5UTR inh	CSC inhib	Mdm2 MdmX PPI	T cruzi repl	SKKanGAS inh
Brc1ccc(Nc2ncnc3[nH]ncc23)cc1	-26	9	8	-11	52*
Cc1cc(Nc2ccccc2)nn1C(=O)c1ccccc1	-9	-7	-6	4	-3
O=c1c2ccc([N+](=O)[O-])c3cccc(c32)c2nc3ccccc3n12	79*	-9	-1	-18	-11
Cc1nc(C(=O)NNC(=O)c2c(-c3c(Cl)cccc3Cl)noc2C)cs1	63*	35	30	-11	12
N#CCC(=O)N/N=C/c1cc(-c2ccccc2)n(-c2ccc(Cl)cc2)c1-c1ccccc1	13	52	49	60*	32
CCC(NC(=O)CCc1c(C)c2cc3c(-c4ccccc4)coc3cc2oc1=O)C(=O)O (configuration not stated)	0	0	-5	2	12
CC(C)C[C@H]1CN=C(Nc2ccccc2)N1CC1CCCC1	-7	-4	13	11	0
CCc1cccc(C)c1NC(=O)CCCN1C(=O)CN(C)C1=O	x	x	1	x	x
COc1ccc(OC)c(/C=C/C(=O)N2CCN(S(=O)(=O)c3ccc(C)cc3C)CC2)c1	x	x	25	x	x
COc1ccc(N/C=C/C(=O)c2ccc(OC)c(OC)c2)cc1	-27	11	29	-8	-3
O=c1c2ccccc2nc(SCc2ccc([N+](=O)[O-])cc2)n1CCCO	1	3	15	19	0
Cc1cccc(Nc2nc(-c3ccccn3)cs2)n1	-18	45	-105	59*	11
COc1ccc(C/C(N)=N/OC(=O)c2ccc(Cl)cc2)cc1	10	9	8	16	0
CCCCOc1ccc(C(=O)N2CCNC(=O)C2)cc1	-6	x	21	-2	4
O=C(NC1CCCCCC1)c1ccc(-n2cnnc2)cc1	24	-1	7	-20	4
CCOC(=O)c1sc(NC(=O)Nc2ccccc2F)nc1C	70*	2	31	-2	-3
O=[N+]([O-])c1nn(-c2ccc3c(c2)OCCO3)n(O)c1=NCCCO	-47	5	-9	77*	26
Cc1c(Cl)cnn1CC(=O)NC1C(=O)N2C(C(=O)O)=C(CSc3nnnn3C)CSC12 (configuration not stated)	-15	-11	31	-17	120*
CCCCC[n+]1ccn(C2=C([O-])c3ccccc3C(=O)/C2=N\S(=O)(=O)c2ccccc2)c1	47	-10	18	1	74*
Cc1ccc(-c2csc(NC(=O)c3ccc([N+](=O)[O-])o3)n2)cc1	-234	127*	39	70*	55*
O=C(CCn1cccn1)Nc1ccc2c(c1)OCCO2	-45	0	26	-13	12
Cc1cc(Br)cc2c1N(C)C(=O)C2(c1ccc(O)cc1)c1ccc(O)cc1	-4	21	12	22	-2
CCc1oc2ccccc2c1C(=O)c1cc(Br)c(O)c(Br)c1	23	85*	17	-8	50*
CCN(CC)CCN(C(=O)c1ccc2c(c1)CCCC2)c1nc2ccc(C)cc2s1	-8	25	14	19	4
CC(=O)Cn1c(N2CCC(Cc3ccccc3)CC2)nc2c1c(=O)[nH]c(=O)n2C	7	-1	12	-1	6
SMILES	aSyn 5UTR inh	CSC inhib	Mdm2 MdmX PPI	T cruzi repl	SKKanGAS inh
Cc1cc(C)c2c(CN3CCCCC3)cc(=O)oc2c1	-8	-9	21	-13	0
CC1=NN(c2ccc(Cl)cc2)C(=O)C1	-39	13	-5	-1	1
COc1ccc(NC(=O)CCN2CCN(C/C=C/c3ccccc3)CC2)cc1	15	x	9	57*	-2
O=C(N/N=C/c1cccs1)c1n[nH]c2c1CCC2	68*	59	11	-25	7
C=CCSc1nc(N)c(C#N)c(-c2ccc(C)cc2)c1C#N	43	-2	25	27	4
CC(=O)Oc1ccc(C(=O)NC(C)CCc2ccccc2)cc1 (configuration not stated)	-1	-5	7	4	6
CCOc1cc(N2CCOCC2)c(OCC)cc1NC(=O)CN1C(=O)C2C3C=CC(C3)C2C1=O (configuration not stated)	11	-10	4	-10	-2
Cc1nn2c(=O)cc(COC(=O)c3c(F)cccc3Cl)nc2s1	x	x	-26	x	x
Cc1cccc(NC(=O)c2nc[nH]c2C(=O)N[C@@H](CC(C)C)C(=O)OC(C)(C)C)c1	5	x	34	39	100*
CCN(Cc1ccccc1)c1ccc(/C=N/NC(=S)NC(C)C)cc1	24	u	41	39	-7
Cc1cc(C)nc(-n2nc(C)c(Sc3ccc(F)cc3)c2N)n1	-182	-15	x	58*	u
Cc1c(CCOC(=O)c2cc([N+](=O)[O-])cc([N+](=O)[O-])c2)sc[n+]1CC(=O)c1ccc(Br)cc1	-3	38	6	57*	12
CCOC(=O)C1=C(N)Oc2ccc3ccccc3c2C1c1cccnc1 (configuration not stated)	7	17	27	57*	7
Cc1ccccc1-c1nnc(SCC(=O)Nc2cccnc2Cl)o1	x	52	-79	x	x
O=C(Nc1ccccc1C(=O)O)c1ccc(Cl)c(S(=O)(=O)N2CCOCC2)c1	-13	-5	25	8	11
COC(=O)/C=C1\SC(=Nc2ccc(Cl)c(Cl)c2)NC1=O	-13	x	-6	6	73*
O=C(Nc1ccc(Cl)c(Cl)c1)OCc1cccnc1	-73	4	24	65*	43
COc1ccc(C(CNC(=O)C2CC(=O)N(Cc3ccc(C)cc3)C2)N(C)C)cc1 (configuration not stated)	-12	-6	14	4	0
O=C(Oc1cccnc1)c1ccc([N+](=O)[O-])cc1	2	-9	14	-41	4
CCC(C(=O)NC1CCCCC1)n1c(SCc2ccccc2F)nc2ccncc21 (configuration not stated)	-3	-1	24	-14	1
O=C(c1cc([N+](=O)[O-])cc([N+](=O)[O-])c1)N1CCCc2ccccc21	0	-1	18	73*	3
CCCCN(CC)CCNC(=O)c1cc2c(=O)n(C)c3ccccc3c2s1	-67	18	37	61*	-3
CCCCN(CC)C(=O)CSc1nc2n[nH]c(C)c2c(=N)n1-c1cccc(C)c1	39	6	25	41	43
N#Cc1c2ccc(OCC(=O)NCc3ccco3)cc2n2ccccc12	10	12	2	-1	2
CCOC(=O)Nc1ccc(C(=O)/C=C/c2ccccc2)cc1	-69	22	31	-1	-12
COc1ccc(S(=O)(=O)N2CCOCC2)cc1NC(=O)CCNC(=O)c1ccc(Br)cc1	77*	70	-17	9	-7
C=CCOc1ccc(/C=N/NC(=O)CC(=O)NC2CCCCC2)cc1	-4	-7	-3	-5	2
